The list is not random: actives were taken first. Their share in the collection is about 8.9%.
HSV replic up – increases HSV replication in cells; HSV replication augmentation in cells, fold increase; maximum fold increase; actives 0.005% (n = 220,000); in the data active = maximum fold increase above about 1.5; inconclusive = no clear call, values can overlap the other calls; tested in PC3 cells
Dynein cargo inh – blocks dynein driven cargo transport along microtubules | 3617.4 mouse cells, GR-EGFP nuclear translocation imaging; test concentration mostly 20 µM; stimulated with dexamethasone, 1 µM; active compounds read low | z-score, hits read low | actives 0.47% (n = 220,000) | AID 1381;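 active = plate z-score of nuclear minus cytoplasmic receptor signal below a set negative limit, without overly bright fluorescence or cell loss, cut at about -3.5 in these data, passing the limit was not always enough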;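 also: z-score of nuclear minus cytoplasmic ring GR-EGFP intensity difference per well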
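Buffer or medium: Induction medium lacking tetracycline, stripped serum | Also added: Dexamethasone agonist, 1.0 µM final, for 30 min | Timing: 48 h induction, 1 h compound, 30 min dex at 37 °C | Detection: Formaldehyde fixation, Hoechst nuclear stain, 10x automated fluorescence imaging | Measure: Nuclear versus cytoplasmic GR-EGFP signal, averaged per well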
MT stabilize HCS – microtubule stabilization, imaging screen | actives 0.83% (n = 200,000) | % tubulin-high responders, % at 10 µM | HeLa tubulin immunostaining HCS, 24 h; share of cells brighter than vehicle mean+2SD;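 active = plate Z-score above 3 for both tubulin-high and condensed-nucleus cell shares, with cell loss under 80%, at 10 µM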;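 also: anti alpha tubulin signal scored within the nucleus-defined area of each cell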
b-catenin transl – beta-catenin nuclear translocation modulation; actives 0.3% (n = 190,000); nuclear translocation activity, % at 5 µM; HeLa beta-catenin nuclear translocation, immunofluorescence imaging;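 active = nuclear translocation activity above 50% at 5 µM, with a well cell count of 50 or more; inconclusive = wells under 50 cells across six images, flagged as toxic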;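 also: per-cell ratio of nuclear to cytoplasmic median beta-catenin stain intensity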
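Assay system: human HeLa cells, native beta-catenin; doses: 5 µM primary, 0.02–20 µM confirmation; incubation: compound treatment 24 h, 37°C, 5% CO2; technique: fluorescence imaging of beta-catenin antibody stain plus DAPI; measure: % activation, nuclear-to-cytoplasmic median beta-catenin signal ratio per cell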
Lmaj promast – Leishmania major promastigote growth inhibition. Leishmania major promastigotes, resazurin fluorescence viability. inhibition, % at 10 µM. actives 9% (n = 200,000). AID 1063; in the data active = inhibition above about 50%;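 also: promastigotes grown with compound for 44 hours at 28 °C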
Of the large screens only hits and unclear results are named; the others gave an inactive call.

O=C(Cn1ncc2c3ccccc3n(Cc3cccc(Cl)c3)c2c1=O)N1CCC2(CC1)OCCO2	none
CC(C)(C)NC(=O)C1CC2CCCCC2CN1 (centres undefined)	none
CCOc1cccc(OCC)c2c(C)[n+](CC3CCCO3)c(C)c1-2 (centres undefined)	Lmaj promast 93
Cc1ccc(-n2nc(C)c3c2NC(=O)CSC3c2ccc3c(c2)OCO3)cc1 (centres undefined)	none
COc1ccc(CCNC(=O)c2c(N)n(CCN3CCOCC3)c3nc4ccccc4nc23)cc1OC	Lmaj promast 100
CN1C(=O)/C(=C/c2cccn2-c2ccc3ccccc3c2)C(=O)NC1=S	Lmaj promast 100
O=C(CNC(=O)OCc1ccccc1)NCC(=O)Nc1ccc(Br)cc1C(=O)c1ccccc1	Lmaj promast 70
CN1CCN(C(=O)COc2ccc(S(=O)(=O)N(C)Cc3ccccc3)cc2)CC1	none (no result: b-catenin transl)
O=C(N/N=C1/CN2CCC1CC2)c1cccc(O)c1	none
CCCCn1c(O)c(C(CC)=Nc2ccc(OC)cc2OC)c(=O)[nH]c1=O	MT stabilize HCS 29
CC[C@@]1(O)C(=O)OCc2c1cc1n(c2=O)Cc2cc3ccccc3nc2-1	none (no result: MT stabilize HCS, Lmaj promast)
O=C(c1ccc(Cl)cc1)C1CCCN(Cc2cccc3ncccc23)C1 (centres undefined)	Lmaj promast 81
Cc1ccc(/C=C2\C(=O)NC(=S)N(c3ccc(F)cc3)C2=O)s1	HSV replic up inconclusive, Lmaj promast 100
CC1=C(/C=C/c2ccccc2)CCN(C)C1	Lmaj promast 99
CCCCCn1c(N)c(C(=O)NCCN2CCOCC2)c2nc3ccccc3nc21	none
CN1C(=O)NC(=O)[C@]2(Cc3ccccc3N3CCN(c4ccccc4)CC32)C1=O (some centres undefined)	none
CCOC(=O)C(O)(c1ccc(NC(=S)NC(=O)c2ccc(Cl)cc2Cl)c(C)c1)C(F)(F)F (centres undefined)	none
CCn1c(NN=O)nc2ccccc21	Lmaj promast 53
O=C1NC(=O)C2(Cc3ccccc3N3CCCC32)C(=O)N1Cc1ccccc1 (centres undefined)	none
Cc1ccc(/C=C2\C(=O)NC(=S)N(c3ccccc3F)C2=O)s1	Dynein cargo inh -3.7, MT stabilize HCS 33, Lmaj promast 101
Cc1cc(C)cc(N2C(=O)NC(=O)/C(=C\c3cccn3-c3ccc(Cl)cc3)C2=O)c1	Lmaj promast 92
C=CCn1c(O)c(/C=C2/C=CC=N2)c(=O)[nH]c1=O	none
Cc1ccccc1C1=NCC(=O)N(CC(=O)NCc2ccco2)c2sc3c(c21)CCCC3	Lmaj promast 93
O=C(c1ccc(Cl)cc1)C1CCCN(Cc2ccc3nonc3c2)C1 (centres undefined)	Lmaj promast 85
Cc1cc(C)cc(N2C(=O)NC(=O)/C(=C\c3cccn3-c3ccccc3)C2=O)c1	none
Cc1cccc(NP(=O)(Oc2ccccc2F)Oc2ccccc2F)c1	Lmaj promast 57
O=C1NC(=O)C2(Cc3c(nc4ccccn4c3=O)N3CCCCCC32)C(=O)N1Cc1ccccc1 (centres undefined)	Lmaj promast 97
CCOC(=O)C1CCN(/C=C2/C(=O)NC(=S)N(c3ccccc3F)C2=O)CC1	Lmaj promast 55
CCC(C)NS(=O)(=O)c1ccc(OCC(=O)N2CCN(CC)CC2)cc1 (centres undefined)	none
CCN1CCN(Cc2ccc(OC(F)(F)F)cc2)CC1	Lmaj promast 89
Cc1ccc(S(=O)(=O)NCC2CCC(C(=O)N3CCC4(CC3)OCCO4)CC2)cc1 (centres undefined)	none
O=C1NC(=S)NC(=O)C1=Cc1cccn1-c1ccc(O)cc1	Lmaj promast 100
Cc1cccc(NC(N)=S)c1	none
O=C(c1ccc(Cl)cc1)C1CCCN(Cc2cccc3cccnc23)C1 (centres undefined)	Lmaj promast 83
O=C(c1ccccc1)C1CCCN(Cc2nc(-c3cnccn3)no2)C1 (centres undefined)	none
CCCCn1c(O)c(C(CC)=NC(C)c2ccccc2)c(=O)[nH]c1=O (centres undefined)	MT stabilize HCS 47 (no result: b-catenin transl)
CCCCCCOc1ccc(CN2CCN(CC)CC2)cc1	Lmaj promast 97 (no result: b-catenin transl)
CCN(CC)CCCC(C)N=C(c1ccccc1)c1c(O)n(C)c(=O)n(C)c1=O (centres undefined)	Lmaj promast 95
COc1ccc(Cn2c(O)c(/C=N/NC(=O)c3ccncc3)c(=O)[nH]c2=O)cc1	none (no result: MT stabilize HCS, Lmaj promast)
c1ccc2c(CN3CCCCCCC3)c[nH]c2c1	Lmaj promast 98 (no result: HSV replic up)
CCOC(=O)c1ccc(N=C(c2ccccc2)c2c(O)n(C)c(=O)n(C)c2=O)cc1	none (no result: MT stabilize HCS, Lmaj promast)
Cc1ccc(N/N=C/c2c(O)n(-c3ccccc3)c(=O)[nH]c2=O)cc1	Lmaj promast 92
Cc1cc(Cl)ccc1C(=O)C1CCCN(Cc2ccon2)C1 (centres undefined)	none
Nc1cc(Cl)c2nonc2c1[N+](=O)[O-]	Dynein cargo inh -4.2, Lmaj promast 98
CCN1CCN(C(=O)COc2ccc(S(=O)(=O)N(C)Cc3ccccc3)cc2)CC1	Lmaj promast 99
COc1ccc(C2SCC(=O)Nc3c2c(C)nn3-c2ccccc2)cc1 (centres undefined)	Lmaj promast 100
O=c1[nH]c(=O)n(Cc2ccccc2Cl)c(O)c1/C=C1/C=CC=N1	MT stabilize HCS 29
CCn1c(P(C)(=O)O)nc2ccccc21	none
c1ccc2c(CN3CCN(C4CCCCC4)CC3)c[nH]c2c1	Lmaj promast 75
COc1cccc(NP(=O)(Oc2ccc(Cl)cc2)Oc2ccc(Cl)cc2)c1	b-catenin transl 90
CCOC(=O)C1CCN(/C=C2/C(=O)NC(=O)N(c3ccc(OCC)cc3)C2=O)CC1	none
CN(Cc1c[nH]c2ccccc12)C1CCCCC1	Lmaj promast 70
O=c1[nH]c(=S)n(-c2ccc(Cl)cc2)c(O)c1C=Nc1ccc(N2CCOCC2)cc1	none
COc1cccc(OC)c1C1=NCC(=O)Nc2c1oc1ccc(Br)cc21	MT stabilize HCS 14
CCC(C#N)(CC)P(=S)(c1ccccc1)c1ccccc1	Lmaj promast 100
CC(C(=O)c1ccccc1)N1C(=O)c2ccccc2C1=O (centres undefined)	Lmaj promast 75
CCOc1ccc(C2C(C#N)=C(N)Oc3c2c(=O)oc2ccccc32)cc1 (centres undefined)	none
COc1cc(/C=C2/C(=O)NC(=O)N(c3ccccc3)C2=O)ccc1O	none
OC(c1ccccc1)(c1ccccc1)C1CCNCC1	none
O=C(c1c[nH]cc1-c1ccccc1)c1cccc2ccccc12	none
COc1ccc(N2C(=O)/C(=C/c3cccs3)C(=O)NC2=S)cc1	none (no result: MT stabilize HCS, Lmaj promast)
Cc1oc(-c2ccccc2)nc1CN1C(=O)C(C)N=C(c2ccccc2F)c2cc(Cl)ccc21 (centres undefined)	Lmaj promast 94 (no result: HSV replic up)
Cc1cc(OCC(=O)NC2CCS(=O)(=O)C2)c2c3c(c(=O)oc2c1)CCC3 (centres undefined)	none

High-throughput results deposited in PubChem BioAssay by several laboratories.
